Reference: ChEMBL document CHEMBL4049414, “Can We Make Small Molecules Lean? Optimization of a Highly Lipophilic TarO Inhibitor” (J Med Chem, 2017)
Values after ≈ are worked out from the molar mass of the structure shown. Active and inactive are the calls of the source. The calls are words filed in the database; no cut-off is given here.

Experiments:
[1] = Inhibition of TarO in methicillin-resistant Staphylococcus aureus membranes assessed as reduction in C55-P-P-GlcNAc production using C55-P as substrate in presence of UDP-GlcNAc by LC-MS analysis
[2] = system: Staphylococcus aureus subsp. aureus COL; assay: Inhibition of methicillin-resistant Staphylococcus aureus COL TarO assessed as compound concentration required for potentiation of imipenem-mediated bacterial growth inhibition by 95% after 20 hrs
How it was run: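 MRSA COL grown with compound in the presence of imipenem at 4 μg/mL. Growth read by OD600. The value is the minimum concentration that inhibits 95% of growth (sMITC95).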

[3] = system: Staphylococcus aureus; assay: Growth inhibition of methicillin-resistant Staphylococcus aureus COL after 20 hrs
How it was run: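 MRSA COL grown with compound alone, with no antibiotic added. Growth read by OD600. The value is the minimum concentration that inhibits 95% of growth (iMITC95).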

[4] = system: Staphylococcus aureus; assay: (§1) Potentiation of imipenem-induced antibacterial activity against methicillin-resistant Staphylococcus aureus COL MB 5393 infected in neutropenic balb/c mouse assessed as reduction in bacterial burden in kidney at 10 mg/kg, sc administered three times per day at 2, 5 and 8 hrs post challenge cotreated with imipenem measured 24 hrs post challenge; assay type: functional, organism-based
[5] = Solubility of the compound in PBS buffer; assay type: physicochemical
[6] = AUC (0 to infinity) in rat at 1 mg/kg, iv; assay type: ADME, organism-based; design: dose 1 mg/kg, time infinity, route intravenous; conditions: in vivo
[7] = Clearance in rat at 1 mg/kg, iv; assay type: ADME, organism-based; conditions: in vivo
[8] = Volume of distribution at steady state in rat at 1 mg/kg, iv; assay type: ADME, organism-based; conditions: in vivo, read-out: Vdss
[9] = Terminal half life in rat at 1 mg/kg, iv; assay type: ADME, organism-based; conditions: in vivo, read-out: beta t1/2 (converted)
[10] = species: Homo sapiens; assay: Inhibition of PAF (unknown origin) at 10 uM relative to control
[11] = species: Homo sapiens; assay: Inhibition of adenosine transporter (unknown origin) at 10 uM relative to control
[12] = target: Mitogen-activated protein kinase 3 (Homo sapiens) (UniProt P27361); assay: Inhibition of ERK1 (unknown origin) at 10 uM relative to control
Mitogen-activated protein kinase 3 (Homo sapiens), sequence (P27361 whole entry): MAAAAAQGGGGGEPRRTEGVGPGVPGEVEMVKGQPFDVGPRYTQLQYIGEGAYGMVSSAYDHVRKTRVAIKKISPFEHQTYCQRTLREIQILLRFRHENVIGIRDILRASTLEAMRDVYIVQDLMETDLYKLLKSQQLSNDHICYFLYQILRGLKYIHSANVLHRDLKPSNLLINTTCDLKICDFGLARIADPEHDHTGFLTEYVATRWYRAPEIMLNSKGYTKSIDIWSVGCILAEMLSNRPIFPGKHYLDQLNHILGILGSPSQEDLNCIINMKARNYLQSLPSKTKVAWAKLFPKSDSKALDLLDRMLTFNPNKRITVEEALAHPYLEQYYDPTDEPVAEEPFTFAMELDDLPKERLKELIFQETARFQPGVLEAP

[13] = target: Cannabinoid receptor 1 (Homo sapiens) (UniProt P21554); assay: Inhibition of CB1 receptor (unknown origin) at 10 uM relative to control
Cannabinoid receptor 1 (Homo sapiens), sequence (P21554 whole entry): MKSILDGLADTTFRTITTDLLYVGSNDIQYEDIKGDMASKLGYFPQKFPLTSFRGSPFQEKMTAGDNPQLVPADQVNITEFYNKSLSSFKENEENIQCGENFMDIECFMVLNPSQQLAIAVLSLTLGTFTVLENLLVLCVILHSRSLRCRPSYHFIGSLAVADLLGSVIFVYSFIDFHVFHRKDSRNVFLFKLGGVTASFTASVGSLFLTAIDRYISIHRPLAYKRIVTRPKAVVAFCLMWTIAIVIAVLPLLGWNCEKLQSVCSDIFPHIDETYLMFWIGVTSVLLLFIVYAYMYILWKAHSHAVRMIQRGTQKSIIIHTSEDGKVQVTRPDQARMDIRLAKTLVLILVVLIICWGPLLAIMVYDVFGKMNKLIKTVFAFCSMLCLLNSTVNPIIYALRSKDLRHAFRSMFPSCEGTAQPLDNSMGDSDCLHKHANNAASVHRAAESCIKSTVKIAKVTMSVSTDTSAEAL

[14] = species: Homo sapiens; assay: Inhibition of TBOB binding to GABA-A receptor (unknown origin) at 10 uM relative to control
[15] = target: Histamine H2 receptor (Homo sapiens) (UniProt P25021); assay: Inhibition of H2 receptor (unknown origin) at 10 uM relative to control
Histamine H2 receptor (Homo sapiens), sequence (P25021 whole entry): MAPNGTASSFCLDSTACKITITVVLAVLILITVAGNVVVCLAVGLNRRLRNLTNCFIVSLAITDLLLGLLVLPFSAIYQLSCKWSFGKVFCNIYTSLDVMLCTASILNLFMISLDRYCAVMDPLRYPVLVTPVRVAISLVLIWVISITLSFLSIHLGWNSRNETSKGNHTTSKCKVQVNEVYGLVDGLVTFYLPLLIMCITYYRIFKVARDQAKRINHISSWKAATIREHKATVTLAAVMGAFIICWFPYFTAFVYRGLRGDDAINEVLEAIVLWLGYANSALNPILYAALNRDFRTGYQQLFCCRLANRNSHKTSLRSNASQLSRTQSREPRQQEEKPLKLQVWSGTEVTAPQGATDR

[16] = AUC (0 to infinity) in mouse at 2 mg/kg, iv; assay type: ADME, organism-based; design: dose 2 mg/kg, time infinity, route intravenous; conditions: in vivo
[17] = Clearance in mouse at 2 mg/kg, iv; assay type: ADME, organism-based; conditions: in vivo
[18] = Volume of distribution at steady state in mouse at 2 mg/kg, iv; assay type: ADME, organism-based; conditions: in vivo, read-out: Vdss
[19] = Terminal half life in mouse at 2 mg/kg, iv; assay type: ADME, organism-based; conditions: in vivo, read-out: beta t1/2 (converted)
[20] = AUC (0 to x) in mouse blood at 50 mg/kg, sc; assay type: ADME, organism-based
[21] = Cmax in mouse blood at 50 mg/kg, sc; assay type: ADME, organism-based; design: dose 50 mg/kg, route subcutaneous
[22] = Tmax in mouse blood at 50 mg/kg, sc; assay type: ADME, organism-based
[23] = AUC (0 to x) in mouse lung at 50 mg/kg, sc; assay type: ADME, organism-based
[24] = Cmax in mouse lung at 50 mg/kg, sc; assay type: ADME, organism-based; design: dose 50 mg/kg, route subcutaneous
[25] = Tmax in mouse lung at 50 mg/kg, sc; assay type: ADME, organism-based
[26] = AUC (0 to x) in mouse liver at 50 mg/kg, sc; assay type: ADME, organism-based
[27] = Cmax in mouse liver at 50 mg/kg, sc; assay type: ADME, organism-based; design: dose 50 mg/kg, route subcutaneous
[28] = Tmax in mouse liver at 50 mg/kg, sc; assay type: ADME, organism-based
[29] = AUC (0 to x) in mouse spleen at 50 mg/kg, sc; assay type: ADME, organism-based
[30] = Cmax in mouse spleen at 50 mg/kg, sc; assay type: ADME, organism-based; design: dose 50 mg/kg, route subcutaneous
[31] = Tmax in mouse spleen at 50 mg/kg, sc; assay type: ADME, organism-based
[32] = AUC (0 to x) in mouse kidney at 50 mg/kg, sc; assay type: ADME, organism-based
[33] = Cmax in mouse kidney at 50 mg/kg, sc; assay type: ADME, organism-based; design: dose 50 mg/kg, route subcutaneous
[34] = Tmax in mouse kidney at 50 mg/kg, sc; assay type: ADME, organism-based
[35] = Ratio of AUC (0 to x) in mouse spleen to AUC (0 to x) in mouse blood at 50 mg/kg, sc; assay type: ADME, organism-based; conditions: read-out: Ratio AUC
[36] = Ratio of Cmax in mouse spleen to Cmax in mouse blood at 50 mg/kg, sc; assay type: ADME, organism-based
[37] = system: Staphylococcus aureus; assay: Antibacterial activity against methicillin-resistant Staphylococcus aureus COL MB 5393 infected in neutropenic balb/c mouse assessed as reduction in bacterial burden in kidney at 12.5 to 50 mg/kg, sc administered three times per day at 2, 5 and 8 hrs post challenge measured 24 hrs post challenge; assay type: functional, organism-based
[38] = system: Staphylococcus aureus; assay: as §1, with “infected in sc dosed neutropenic balb/c” for “infected in neutropenic balb/c”, “in kidney administered three” for “in kidney at 10 mg/kg, sc administered three”; assay type: functional, organism-based
[39] = system: Staphylococcus aureus; assay: as §1, with “12.5” for “10”; assay type: functional, organism-based
[40] = system: Staphylococcus aureus; assay: as §1, with “assessed as log reduction in” for “assessed as reduction in”, “kidney at 25 mg/kg, sc” for “kidney at 10 mg/kg, sc”; assay type: functional
[41] = system: Staphylococcus aureus; assay: as §1, with “assessed as log reduction in” for “assessed as reduction in”, “kidney at 50 mg/kg, sc” for “kidney at 10 mg/kg, sc”; assay type: functional
[42] = system: Mus musculus; assay: Toxicity in mouse at 50 mg/kg, sc; assay type: organism-based; conditions: in vivo
[43] = AUC (0 to 24 hrs) in mouse at 100 mg/kg, po; assay type: ADME, organism-based; design: time < 24 hr, dose 100 mg/kg, route oral; conditions: in vivo

For `C[C@H]1[C@@H](c2cc(C(F)(F)F)ccn2)OC(=O)N1C(=O)NCc1cncc2ccccc12`, the IC50 [1] was 5.3 µM, the MITC95 [2] was 6250 nM and the MITC95 [3] was > 200 µM.

In the case of `C[C@H]1[C@@H](c2cc(C(F)(F)F)cc(C(F)(F)F)c2)OC(=O)N1CC(=O)Nc1cncc2ccccc12`, the IC50 [1] is reported as > 200 µM and the MITC95 [2] is reported as > 200000 nM.

For `C[C@H]1[C@@H](c2cc(F)cc(C(F)(F)F)c2)OC(=O)N1C(=O)NCc1cncc2ccccc12`, the IC50 [1] was 0.025 µM, the MITC95 [2] was 125 nM and the MITC95 [3] was > 200 µM.

`C[C@H]1[C@@H](c2cc(C(F)(F)F)cc(C(F)(F)F)c2)OC(=O)N1CCCc1cccc2ccccc12` showed an IC50 [1] of 0.038 µM.

With `CC(=O)NC[C@H]1CN(c2ccc(N3CCOCC3)c(F)c2)C(=O)O1` the Activity [4] was “Active”.

In the case of `COc1cc(C(F)(F)F)cc([C@H]2OC(=O)N(C(=O)NCc3cncc4cccnc34)[C@H]2CO)n1`, the IC50 [1] is reported as 0.88 µM, the MITC95 [2] is reported as 900 nM and the MITC95 [3] is reported as > 200 µM. The solubility [5] was 94 µM (≈ 44.9 µg/mL), the AUC(0-inf) [6] was 0.95 µM·h and the clearance [7] was 2.21 L/h/kg. The Vd [8] was 1.2 L/kg, the half-life [9] was 0.48 h and the inhibition [10] was “inactive”. The inhibition [11] was “inactive”, the inhibition [12] was “inactive” and the inhibition [13] was “inactive”. For the same compound, the inhibition [14] was “inactive” and the inhibition [15] was “inactive”.

For `C[C@H]1[C@@H](c2cc(C(F)(F)F)cc(C(F)(F)F)c2)OC(=O)N1C(=O)NCc1cncc2cccnc12`, the IC50 [1] was 0.012 µM, the MITC95 [2] was 125 nM and the MITC95 [3] was > 200 µM.

With `C[C@H]1[C@@H](c2cccc(C(F)(F)F)c2)OC(=O)N1C(=O)NCc1cncc2ccccc12` the IC50 [1] was 0.162 µM, the MITC95 [2] was 250 nM and the MITC95 [3] was > 200 µM. For the same compound, the AUC(0-inf) [6] was 0.42 µM·h, the AUC(0-inf) [16] was 1.26 µM·h and the clearance [7] was 5.56 to 5.58 L/h/kg. It also gave a clearance [17] of 3.66 to 3.68 L/h/kg, a Vd [8] of 6.6 L/kg and a Vd [18] of 13.1 to 13.5 L/kg. It also gave a half-life [9] of 1.7 h, a half-life [19] of 6.4 h and an AUC [20] of 9.9 µM·h. For the same compound, the Cmax [21] was 4.9 µM, the Tmax [22] was 0.5 h and the AUC [23] was 123 µM·h. The Cmax [24] was 43.7 µM, the Tmax [25] was 0.7 h and the AUC [26] was 322 µM·h. The Cmax [27] was 101 µM, the Tmax [28] was 1 h and the AUC [29] was 75 µM·h. It also gave a Cmax [30] of 29 µM, a Tmax [31] of 1 h and an AUC [32] of 336 µM·h. It also gave a Cmax [33] of 95 µM, a Tmax [34] of 1 h and a Kp [35] of 6 to 8. For the same compound, the Kp [36] was 6 to 8, the Activity [37] was “inactive” and the Activity [38] was “Dose-dependent effect”. The Activity [39] was “inactive”, the “log(activity)” value [40] was 2 and the “log(activity)” value [41] was 2.5. For the same compound, the Activity [42] was “Non-Toxic”.

With `O=C(O)[C@H]1[C@@H](c2cccc(C(F)(F)F)c2)OC(=O)N1C(=O)NCc1cncc2ccccc12` the IC50 [1] was > 200 µM, the MITC95 [2] was > 200000 nM and the MITC95 [3] was > 200 µM.

For `C[C@H]1[C@@H](c2cc(C(F)(F)F)cc(C(F)(F)F)c2)OC(=O)N1C(=O)CCc1cccc2ccccc12`, the IC50 [1] was 0.009 µM, the MITC95 [2] was 15 nM and the MITC95 [3] was > 200 µM.

In the case of `C[C@H]1[C@@H](c2cc(C(F)(F)F)cc(C(F)(F)F)c2)OC(=O)N1C(=O)Cc1cncc2ccccc12`, the IC50 [1] is reported as 2.5 µM and the MITC95 [3] is reported as > 200 µM.

For `C[C@H]1[C@@H](c2cccc(C(F)(F)F)c2)OC(=O)N1C(=O)NCc1cncc2cccnc12`, the IC50 [1] was 0.402 µM, the MITC95 [2] was 970 nM and the MITC95 [3] was > 200 µM.

For `C[C@H]1[C@@H](c2cc(C(F)(F)F)cc(C(F)(F)F)c2)OC(=O)N1C(=O)CCc1cncc2ccccc12`, the IC50 [1] was 0.024 µM, the MITC95 [2] was 23 nM and the MITC95 [3] was > 200 µM. For the same compound, the AUC(0-t) at 24 h [43] was 1.7 µM·h, the inhibition [10] was > 50% and the inhibition [11] was > 50%. The inhibition [12] was > 50%, the inhibition [13] was > 50% and the inhibition [14] was > 50%. For the same compound, the inhibition [15] was > 50%.

For `O=C(NCc1cncc2cccnc12)N1C(=O)O[C@H](c2cc(C(F)(F)F)cc(C(F)(F)F)c2)[C@@H]1CO`, the IC50 [1] was 0.142 µM, the MITC95 [2] was 390 nM and the MITC95 [3] was > 200 µM.
